# Assay results reported in ChEMBL document CHEMBL1146303, “Spirodiketopiperazine-based CCR5 antagonists: Lead optimization from biologically active metabolite” (Bioorg Med Chem Lett, 2007).
# Columns and labels:
# [1] = target: T1, C-C chemokine receptor type 5 (Homo sapiens, UniProt P51681); experiment: Antagonist activity at human CCR5 expressed in CHO cells assessed as inhibition of MIP-1-alpha-stimulated calcium mobilization; format: functional, cell-based
# In short: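 Cells expressing human CCR5 (hCCR5/CHO) were stimulated with MIP-1α, and the rise in intracellular calcium was measured. Potency is reported as an IC50 for inhibition of the calcium response.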
# [2] = test system: Human immunodeficiency virus; experiment: Antiviral activity against HIV; format: functional, organism-based; conditions: Human immunodeficiency virus 1
# [3] = test system: Human immunodeficiency virus 1; experiment: Anti-infective activity against HIV1 BAL in MAGI CCR5+ cells; format: functional, organism-based; conditions: Human immunodeficiency virus 1, BAL
# Cytochrome P450 3A4 = Cytochrome P450 3A4 (Homo sapiens, UniProt P08684); experiment: Inhibition of CYP3A4; format: ADME
# [4] = Aqueous solubility at pH 6.8; format: physicochemical
# [5] = target: T1, C-C chemokine receptor type 5; experiment: Displacement of [125I]MIP1-alpha from human CCR5 expressed in CHO cells; format: cell-based
# [6] = Bioavailability in rat; format: ADME, organism-based; conditions: in vivo
# T1 sequence (P51681 whole entry): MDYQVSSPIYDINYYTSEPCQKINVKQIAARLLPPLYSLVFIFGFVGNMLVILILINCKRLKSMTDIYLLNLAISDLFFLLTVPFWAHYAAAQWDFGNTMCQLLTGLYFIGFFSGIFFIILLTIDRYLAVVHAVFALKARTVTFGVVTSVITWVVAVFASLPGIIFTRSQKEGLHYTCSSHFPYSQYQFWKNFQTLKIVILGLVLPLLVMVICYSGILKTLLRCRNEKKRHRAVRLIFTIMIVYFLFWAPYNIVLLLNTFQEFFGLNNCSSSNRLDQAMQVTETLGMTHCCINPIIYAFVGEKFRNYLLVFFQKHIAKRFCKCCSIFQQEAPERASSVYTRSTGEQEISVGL
# Cytochrome P450 3A4, sequence (P08684 whole entry): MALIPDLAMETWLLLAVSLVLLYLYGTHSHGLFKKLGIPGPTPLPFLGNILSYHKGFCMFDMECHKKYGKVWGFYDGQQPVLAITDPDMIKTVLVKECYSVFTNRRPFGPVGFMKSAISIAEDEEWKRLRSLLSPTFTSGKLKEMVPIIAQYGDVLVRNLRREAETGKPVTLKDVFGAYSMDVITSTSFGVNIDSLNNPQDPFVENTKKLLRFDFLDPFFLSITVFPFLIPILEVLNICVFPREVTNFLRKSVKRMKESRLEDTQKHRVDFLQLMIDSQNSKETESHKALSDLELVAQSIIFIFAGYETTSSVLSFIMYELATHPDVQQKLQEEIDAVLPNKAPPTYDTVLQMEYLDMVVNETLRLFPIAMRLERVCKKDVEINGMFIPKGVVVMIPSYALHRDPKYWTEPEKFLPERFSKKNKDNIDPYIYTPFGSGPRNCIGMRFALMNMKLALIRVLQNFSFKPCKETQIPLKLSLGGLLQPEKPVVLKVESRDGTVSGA
SMILES,IC50 [1],IC50 [5],bioavailability [6],IC50 [2],IC50 [3],IC50 (Cytochrome P450 3A4),solubility [4],IC90 [2]
CCCCN1C(=O)C(CC2CCCCC2)NC(=O)C12CCN(Cc1ccc(Oc3ccccc3)cc1)CC2.Cl (stereo not drawn),0.028 µM,,,0.031 µM,0.337 µM,9.3 µM,< 0.2 µg/mL,
CCCCN1C(=O)[C@@H](CC(C)C)NC(=O)C12CCN(Cc1ccc(Oc3ccccc3)cc1)CC2,0.13 µM,0.029 µM,,,,,,
CCCCN1C(=O)C(CC(C)C)NC(=O)C12CCN(Cc1ccc(Oc3ccccc3)cc1)CC2.Cl (stereo not drawn),0.094 µM,0.0083 µM,1.3%,,,,,0.676 µM
CCCCN1C(=O)[C@H](CC(C)C)NC(=O)C12CCN(Cc1ccc(Oc3ccccc3)cc1)CC2,0.084 µM,0.011 µM,,,,,,
CCCCN1C(=O)[C@H]([C@H](O)C(C)C)NC(=O)C12CCN(Cc1ccc(Oc3ccccc3)cc1)CC2,0.4 µM,0.068 µM,,,,,,

# Continued, in another order:
IC50 [1],IC50 [5],bioavailability [6],SMILES,IC50 [2],IC50 [3],IC50 (Cytochrome P450 3A4),solubility [4],IC90 [2]
0.033 µM,0.0035 µM,< 1%,CCCCN1C(=O)[C@@H]([C@H](O)C(C)C)NC(=O)C12CCN(Cc1ccc(Oc3ccccc3)cc1)CC2.Cl,,,,,
0.079 µM,0.028 µM,,CCCCN1C(=O)C(CC(C)(C)O)NC(=O)C12CCN(Cc1ccc(Oc3ccccc3)cc1)CC2 (stereo not drawn),,,,,
0.21 µM,0.024 µM,,CCCCN1C(=O)[C@@H]([C@@H](O)C(C)C)NC(=O)C12CCN(Cc1ccc(Oc3ccccc3)cc1)CC2,,,,,
0.15 µM,0.053 µM,,CCCCN1C(=O)[C@H]([C@@H](O)C(C)C)NC(=O)C12CCN(Cc1ccc(Oc3ccccc3)cc1)CC2,,,,,
,,< 1%,CCCCN1C(=O)[C@@H]([C@H](O)C2CCCCC2)NC(=O)C12CCN(Cc1ccc(Oc3ccccc3)cc1)CC2.Cl,0.0006 µM,0.006 µM,,2.7 µg/mL,
